# Test results taken from article PMC9574854 (Journal of Medicinal Chemistry, 2022).
# Assays:
# PfPK6 = target: T1, PfPK6 (Plasmodium falciparum, UniProt Q8IDW1); experiment: KinaseSeeker split luciferase assay on PfPK6; type: biochemical; settings: compared to IKK16
# T1 sequence (Q8IDW1 1-305): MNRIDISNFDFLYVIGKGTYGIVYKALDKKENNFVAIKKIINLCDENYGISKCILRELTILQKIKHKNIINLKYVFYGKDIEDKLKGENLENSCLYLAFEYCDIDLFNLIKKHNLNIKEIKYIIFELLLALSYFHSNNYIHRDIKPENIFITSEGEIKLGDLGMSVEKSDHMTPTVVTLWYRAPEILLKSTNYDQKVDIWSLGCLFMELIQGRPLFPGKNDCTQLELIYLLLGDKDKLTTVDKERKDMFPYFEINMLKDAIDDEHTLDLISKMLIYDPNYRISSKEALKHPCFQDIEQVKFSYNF
# PfGSK3 = target: T2, PfGSK3 (Plasmodium falciparum, UniProt O77344); experiment: KinaseSeeker split luciferase assay on PfGSK3; type: biochemical; settings: screen at 1 μM
# T2 sequence (O77344 1-440): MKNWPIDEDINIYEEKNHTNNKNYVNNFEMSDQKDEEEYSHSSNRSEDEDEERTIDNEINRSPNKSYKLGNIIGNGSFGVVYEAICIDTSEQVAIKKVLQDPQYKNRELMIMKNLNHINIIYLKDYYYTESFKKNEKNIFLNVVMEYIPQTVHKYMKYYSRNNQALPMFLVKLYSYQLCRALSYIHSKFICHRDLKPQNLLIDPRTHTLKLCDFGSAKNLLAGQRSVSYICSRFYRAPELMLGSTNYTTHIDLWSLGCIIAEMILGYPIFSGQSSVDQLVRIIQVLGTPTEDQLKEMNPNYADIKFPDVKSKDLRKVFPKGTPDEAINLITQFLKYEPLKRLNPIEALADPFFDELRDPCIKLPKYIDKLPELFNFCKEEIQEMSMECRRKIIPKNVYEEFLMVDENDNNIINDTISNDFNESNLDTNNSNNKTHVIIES
# Method in brief: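 Split-luciferase binding assay: lysate with Cfluc-PfGSK3 fusion plus Fos-Nfluc, incubated 2 h with test compound in DMSO (or DMSO control) and a kinase-specific probe. Luminescence was read immediately after luciferin reagent. % inhibition = (control − sample)/control × 100. Compounds were first counter-screened against split luciferase, then screened at 1 μM.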
# [1] = HepG2 CellTiter-Glo cytotoxicity assay; type: cell-based, human; settings: human, HepG2 cells
# Method in brief: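 HepG2 cells were grown in DMEM with 10% FBS, 1% NEAA and 1% L-glutamine, without antibiotics. They were seeded at 4000 cells/well and left overnight at 37 °C, 5% CO₂. Test compound was added at 200 nM or 2 μM, in quadruplicate, with DMSO held constant, for 48 h. Viability was read by CellTiter-Glo 2 luminescence. % viability is the average of two experiments.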
compound,measurement,setting,value
"c1ccc2sc(-c3ccnc(Nc4ccc(CN5CCC(N6CCCC6)CC5)cc4)n3)cc2c1 [Compound 12, 4-(Benzo[b]thiophen-2-yl)-N-(4-((4-(pyrrolidin-1-yl)piperidin-1-yl)methyl)phenyl)pyrimidin-2-amine]",fold increase in potency on PfPK6,PfPK6,~3 fold
same,"activity on PfGSK3, in words",PfGSK3,abolished activity
same,"viability at 48 h, 200 nM",[1],100%
